Data from ChEMBL document CHEMBL2434961, “Development of 3-phenyl-4,5,6,7-tetrahydro-1H-pyrazolo[4,3-c]pyridine derivatives as novel Mycobacterium tuberculosis pantothenate synthetase inhibitors” (Eur J Med Chem, 2013).
Converted amounts (≈) assume the structure as drawn.

Key:
Pantothenate synthetase [1] = target: T1, Pantothenate synthetase (Mycobacterium tuberculosis, UniProt P9WIL5); assay: Binding affinity to Mycobacterium tuberculosis pantothenate synthetase
T1 sequence (P9WIL5 whole entry): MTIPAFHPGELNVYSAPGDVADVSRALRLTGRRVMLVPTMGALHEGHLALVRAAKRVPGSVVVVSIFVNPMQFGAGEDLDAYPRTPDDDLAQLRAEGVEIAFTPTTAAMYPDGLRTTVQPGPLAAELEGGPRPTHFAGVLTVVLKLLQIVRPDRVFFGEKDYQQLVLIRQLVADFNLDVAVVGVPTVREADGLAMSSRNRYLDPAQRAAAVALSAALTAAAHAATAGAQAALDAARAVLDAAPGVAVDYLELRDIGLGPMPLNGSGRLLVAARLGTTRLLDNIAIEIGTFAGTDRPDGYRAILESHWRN

[2] = Cytotoxicity against mouse RAW264.7 cells assessed as inhibition of cell viability at 50 uM after 72 hrs by MTT assay relative to control; assay type: cell-based; settings: read-out: INH
Method in brief: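 RAW 264.7 mouse macrophage cells exposed to compound at 50 µM for 72 h. Viability assessed by cellular conversion of MTT to formazan.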

[3] = tested on: Mycobacterium tuberculosis; assay: Antibacterial activity against Mycobacterium tuberculosis H37Rv ATCC 27294 assessed as growth inhibition after 28 days by agar dilution method; assay type: functional; settings: H37Rv ATCC 27294, 672 h
Method in brief: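 Two-fold serial dilutions incorporated into Middlebrook 7H11 agar with OADC, final 50 to 0.78 µg/mL. Inoculum of 1 mg/mL (wet weight) in 0.05% Tween 80 saline, diluted 10⁻² to ~10⁷ cfu/mL. 5 µL spotted per tube, incubated at 37 °C for 28 days. MIC is the lowest concentration giving complete growth inhibition.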

[4] = target: T2, Pantothenate synthetase (Mycobacterium tuberculosis) (UniProt P9WIL5); assay: Inhibition of Mycobacterium tuberculosis pantothenate synthetase cloned in Escherichia coli BL21 (DE3) using ATP, beta-alanine, pantoic acid as substrate assessed as NAD+ production at 100 uM measured every 12 secs for 120 secs by spectrophotometric analysis relative to control
T2 sequence (whole entry): T1 sequence (P9WIL5 whole entry)
Method in brief: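 Coupled assay linking AMP from β-alanine plus pantoate condensation to NADH oxidation via myokinase, pyruvate kinase and lactate dehydrogenase. Mix held NADH, pantoic acid, β-alanine, ATP, phosphoenolpyruvate and MgCl₂ in buffer; compound (100 µM) added; reaction started with PS. A340 read every 12 s for 120 s. % inhibition = 100 × (1 − (compound rate − background)/(full rate − background)).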

Pantothenate synthetase [5] = target: T1, Pantothenate synthetase; assay: Inhibition of Mycobacterium tuberculosis pantothenate synthetase cloned in Escherichia coli BL21 (DE3) using ATP, beta-alanine, pantoic acid as substrate assessed as NAD+ production measured every 12 secs for 120 secs by spectrophotometric analysis
Method in brief: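 Same AMP-coupled NADH/A340 PS assay (NADH, pantoic acid, β-alanine, ATP, PEP, MgCl₂, myokinase, pyruvate kinase, LDH; reaction started with enzyme; read every 12 s for 120 s). IC₅₀ determined for compounds exceeding 60% inhibition at 100 µM, using rate-based % inhibition corrected for background.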

SMILES | Kd (Pantothenate synthetase [1]) [µM] | cytotoxicity at 72 h, 50 µM [2] [%] | MIC [3] [µM] | inhibition [4] [%] | IC50 (Pantothenate synthetase [5]) [µM]
Cc1ccc2c(c1)C=C(C(=O)NS(=O)(=O)c1cc3ccccc3o1)C2CC(=O)O (configuration not stated) | 1.8 |  |  |  | 
CC(C)NC(=O)N1CCc2c(c(-c3ccccc3)nn2C(=O)c2ccccc2)C1 |  | 10.6 | 129 (≈ 50 µg/mL) | 40.9 | 
O=C(Nc1ccc([N+](=O)[O-])cc1)N1CCc2c(c(-c3ccccc3)nn2C(=O)c2ccccc2)C1 |  | 0 | 26.7 (≈ 12.5 µg/mL) | 95.7 | 21.8
C=CCNC(=S)N1CCc2c(c(-c3ccccc3)nn2C(=O)c2ccccc2)C1 |  | 6 | > 124 | 41.7 | 
COc1ccc(NC(=S)N2CCc3c(c(-c4ccccc4)nn3C(=O)c3ccccc3)C2)cc1 |  | 0 | 107 (≈ 50 µg/mL) | 10.2 | 
O=C(Nc1cccc2ccccc12)N1CCc2c(c(-c3ccccc3)nn2C(=O)c2ccccc2)C1 |  | 4.7 | 48.8 (≈ 23.1 µg/mL) | 89.8 | 38.2
Cc1ccc(NC(=S)N2CCc3c(c(-c4ccccc4)nn3C(=O)C3CCCCC3)C2)cc1 |  | 27.8 | 51.1 (≈ 23.4 µg/mL) | 50.5 | 
COc1ccc(NC(=O)N2CCc3c(c(-c4ccccc4)nn3C(=O)C3CCCCC3)C2)cc1 |  | 52.5 | 109 (≈ 50 µg/mL) | 38.7 | 
CC(=O)c1ccc(NC(=O)N2CCc3c(c(-c4ccccc4)nn3C(=O)c3ccccc3)C2)cc1 |  | 12.8 | > 108 | 43.7 | 
CCOc1ccc(NC(=O)N2CCc3c(c(-c4ccccc4)nn3C(=O)C3CCCCC3)C2)cc1 |  | 4.9 | 106 (≈ 50 µg/mL) | 48.5 | 
Cc1ccc(S(=O)(=O)N2CCc3c(c(-c4ccccc4)nn3C(=O)c3ccccc3)C2)cc1 |  | 0 | 109 (≈ 50 µg/mL) | 9 | 
CC(=O)c1ccc(NC(=O)N2CCc3c(c(-c4ccccc4)nn3C(=O)C3CCCCC3)C2)cc1 |  | 22.5 | 108 (≈ 50.9 µg/mL) | 51.4 | 
O=C(c1ccccc1)n1nc(-c2ccccc2)c2c1CCN(C(=S)NCc1ccccc1)C2 |  | 0 | 110 (≈ 50 µg/mL) | 52.1 | 
NNC(=O)c1ccncc1 [ISONIAZID] |  |  | 0.72 (≈ 0.0987 µg/mL) | 0 | 
O=C(c1ccccc1)n1nc(-c2ccccc2)c2c1CCN(S(=O)(=O)c1ccc(F)cc1)C2 |  | 0 | 54.2 (≈ 25 µg/mL) | 77 | 38.6
O=C(Nc1ccc(Br)cc1)N1CCc2c(c(-c3ccccc3)nn2C(=O)C2CCCCC2)C1 |  | 0 | 98.5 (≈ 50 µg/mL) | 50.5 | 
COc1ccc(NC(=S)N2CCc3c(c(-c4ccccc4)nn3C(=O)C3CCCCC3)C2)cc1 |  | 9.5 | 102 (≈ 48.3 µg/mL) | 50.6 | 
O=C(Nc1ccc(Cl)cc1)N1CCc2c(c(-c3ccccc3)nn2C(=O)C2CCCCC2)C1 |  | 4 | 108 (≈ 50 µg/mL) | 54.7 | 
O=C(c1ccccc1)n1nc(-c2ccccc2)c2c1CCN(C(=S)Nc1ccc(F)cc1)C2 |  | 0.5 | 110 (≈ 50 µg/mL) | 43.5 | 
O=C(C1CCCCC1)n1nc(-c2ccccc2)c2c1CCN(S(=O)(=O)c1ccc(F)cc1)C2 |  | 1.4 | 53.5 (≈ 25 µg/mL) | 46.8 | 
Cc1ccc(NC(=O)N2CCc3c(c(-c4ccccc4)nn3C(=O)C3CCCCC3)C2)cc1 |  | 15.1 | 56.5 (≈ 25 µg/mL) | 40.8 | 
O=C(Nc1ccc(Br)cc1)N1CCc2c(c(-c3ccccc3)nn2C(=O)c2ccccc2)C1 |  | 42 | 99.7 (≈ 50 µg/mL) | 60.6 | 82.1

SMILES | Kd (Pantothenate synthetase [1]) [µM] | cytotoxicity at 72 h, 50 µM [2] [%] | MIC [3] [µM] | inhibition [4] [%] | IC50 (Pantothenate synthetase [5]) [µM]
CCOc1ccc(NC(=O)N2CCc3c(c(-c4ccccc4)nn3C(=O)c3ccccc3)C2)cc1 |  | 0 | > 107 | 47.2 | 
Cc1ccc(NC(=S)N2CCc3c(c(-c4ccccc4)nn3C(=O)c3ccccc3)C2)cc1 |  | 0 | > 110 | 23.9 | 
CC(=O)c1ccc(S(=O)(=O)N2CCc3c(c(-c4ccccc4)nn3C(=O)c3ccccc3)C2)cc1 |  | 5.3 | 51.5 (≈ 25 µg/mL) | 78.5 | 39.1
O=C(Nc1ccc(Cl)cc1)N1CCc2c(c(-c3ccccc3)nn2C(=O)c2ccccc2)C1 |  | 4.9 | 109 (≈ 50 µg/mL) | 40.2 | 
CC(C)(C)OC(=O)N1CCc2[nH]nc(-c3ccccc3)c2C1 |  |  | 26.7 (≈ 7.99 µg/mL) |  | 21.8
O=C(c1ccccc1)n1nc(-c2ccccc2)c2c1CCN(S(=O)(=O)c1ccc([N+](=O)[O-])cc1)C2 |  | 18.6 | 25.6 (≈ 12.5 µg/mL) | 39.7 | 
O=C(NCc1ccccc1)N1CCc2c(c(-c3ccccc3)nn2C(=O)c2ccccc2)C1 |  | 0.7 | 114 (≈ 49.8 µg/mL) | 46.2 | 
O=C(C1CCCCC1)n1nc(-c2ccccc2)c2c1CCN(C(=S)NCc1ccccc1)C2 |  | 20.6 | 108 (≈ 49.5 µg/mL) | 51.4 | 
O=C(Nc1cccc2ccccc12)N1CCc2c(c(-c3ccccc3)nn2C(=O)C2CCCCC2)C1 |  | 4.1 | 52.2 (≈ 25 µg/mL) | 50.9 | 
CC[C@@H](CO)NCCN[C@@H](CC)CO [ETHAMBUTOL] |  |  | 15.3 (≈ 3.12 µg/mL) | 0 | 
Cc1ccc(S(=O)(=O)N2CCc3c(c(-c4ccccc4)nn3C(=O)C3CCCCC3)C2)cc1 |  | 0 | 53.9 (≈ 25 µg/mL) | 41.6 | 
O=C(Nc1ccc([N+](=O)[O-])cc1)N1CCc2c(c(-c3ccccc3)nn2C(=O)C2CCCCC2)C1 |  | 14.9 | 52.8 (≈ 25 µg/mL) | 50.8 | 
O=C(C1CCCCC1)n1nc(-c2ccccc2)c2c1CCN(C(=S)Nc1ccc(F)cc1)C2 |  | 58.4 | 105 (≈ 48.7 µg/mL) | 49.2 | 
Cc1ccc(NC(=O)N2CCc3c(c(-c4ccccc4)nn3C(=O)c3ccccc3)C2)cc1 |  | 57.1 | 114 (≈ 49.8 µg/mL) | 49.4 | 
O=C(C1CCCCC1)n1nc(-c2ccccc2)c2c1CCN(S(=O)(=O)c1ccc([N+](=O)[O-])cc1)C2 |  | 8.3 | 50.5 (≈ 25 µg/mL) | 50.2 | 
O=C(NCc1ccccc1)N1CCc2c(c(-c3ccccc3)nn2C(=O)C2CCCCC2)C1 |  | 35.7 | 54.5 (≈ 24.1 µg/mL) | 49.1 | 
O=C(C1CCCCC1)n1nc(-c2ccccc2)c2c1CCN(C(=S)Nc1ccc([N+](=O)[O-])cc1)C2 |  | 0 | 53.5 (≈ 26.2 µg/mL) | 47.3 | 
CC(=O)c1ccc(S(=O)(=O)N2CCc3c(c(-c4ccccc4)nn3C(=O)C3CCCCC3)C2)cc1 |  | 11.5 | 50.8 (≈ 25 µg/mL) | 39.2 | 
O=C(C1CCCCC1)n1nc(-c2ccccc2)c2c1CCN(C(=S)Nc1ccc(Cl)cc1)C2 |  | 51.1 | 109 (≈ 52.2 µg/mL) | 56.3 | 
O=C(c1ccccc1)n1nc(-c2ccccc2)c2c1CCN(C(=S)Nc1ccc(Cl)cc1)C2 |  | 0 | 106 (≈ 50 µg/mL) | 37.7 | 
O=C(c1ccccc1)n1nc(-c2ccccc2)c2c1CCN(S(=O)(=O)c1cccs1)C2 |  | 6.8 | 55.6 (≈ 25 µg/mL) | 48.7 | 
O=C(C1CCCCC1)n1nc(-c2ccccc2)c2c1CCN(S(=O)(=O)c1cccs1)C2 |  | 8.1 | 54.9 (≈ 25 µg/mL) | 52 | 
